The values that follow come from PMC7488488 (Acta Pharmaceutica Sinica. B, 2019).

Like-named read-outs stand apart in the source and are kept apart here.

One test concerns the target MDM2 (Homo sapiens, UniProt Q00987). Nature of the test: TR-FRET. It is filed as binding. Conditions: read-out: Inhibition rate at 1.0 μmol/L, MDM2. (In TR-FRET formats the signal depends on donor and acceptor labels being close together.)
Another test deals with U87MG cells. Briefly: MTT cell proliferation assay. It is filed as cell-based. The following applies: read-out: Anti-proliferative activity IC50, U87MG. For orientation: Tetrazolium assays rely on reduction of a dye to a coloured formazan, in cell work by metabolically active cells.
The subject of the next test is T98G cells. Nature of the test: MTT cell proliferation assay. Conditions: read-out: Anti-proliferative activity IC50, T98G. The class given is cell-based.
The subject of the next test is U251 cells. Nature of the test: MTT cell proliferation assay. It is filed as cell-based. Conditions: read-out: Anti-proliferative activity IC50, U251.
The subject of another test is U251 xenografts. Briefly: U251 xenograft antitumor activity. The class given is in vivo. Conditions: mice; oral; 30 mg/kg; 21 days. Put shortly: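 SPF nude mice, 6–8 weeks old, with subcutaneous U251 xenografts; test compound or reference inhibitors given orally at 30 mg/kg, normal saline as vehicle control, analysed at 21 days. Tumor volume, tumor weight and body weight tracked; tumors immunostained for MDM2, P53, P21, pCDK4, pRB and Ki-67, plus TUNEL immunofluorescence, scored as percent positive cells; mean ± SD.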

For a further test, the system named is MDM2 and CDK4. Nature of the test: TR-FRET inhibition at concentrations below 1.0 μmol/L. It is filed as biochemical. The following applies: target per compound not stated.
[1] abbreviates: 24-h incubation, MTT, mutated P53.

MDM2, sequence (Q00987 whole entry): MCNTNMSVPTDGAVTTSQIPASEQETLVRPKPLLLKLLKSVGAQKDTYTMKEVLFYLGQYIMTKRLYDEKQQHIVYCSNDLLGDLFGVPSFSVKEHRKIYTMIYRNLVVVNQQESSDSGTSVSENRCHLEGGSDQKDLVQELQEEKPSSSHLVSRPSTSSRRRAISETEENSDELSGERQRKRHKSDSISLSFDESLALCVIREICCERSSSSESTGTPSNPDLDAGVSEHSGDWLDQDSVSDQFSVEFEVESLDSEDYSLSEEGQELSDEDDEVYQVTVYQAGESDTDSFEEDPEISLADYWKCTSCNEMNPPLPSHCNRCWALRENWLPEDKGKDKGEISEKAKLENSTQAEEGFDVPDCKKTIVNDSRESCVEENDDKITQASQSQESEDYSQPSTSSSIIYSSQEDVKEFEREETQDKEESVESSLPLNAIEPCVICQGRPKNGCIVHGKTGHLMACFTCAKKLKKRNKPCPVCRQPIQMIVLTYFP

For orientation: IC50 means the concentration that inhibits the measured activity by half. As to `O=C(c1ccc(F)cc1)[C@H]1Cc2c(cc([N+](=O)[O-])cc2[N+](=O)[O-])[C@H](O)[C@]12C(=O)Nc1ccccc12` [4m′, (1′S,3S,3′S)-3′-(4-Fluorobenzoyl)-1′-hydroxy-5′,7′-dinitro-3′,4′-dihydro-1′H-spiro[indoline-3,2′-naphthalen]-2-one], on MDM2, the inhibition at 1 µM was 36.2%. Moreover, the concentration for half-maximal inhibition (IC50) in the test on U87MG cells (Homo sapiens, U-87 MG, 24 h) was more than 50 µM; in the test with T98G cells (Homo sapiens, T98G, 24 h) it was more than 50 µM; in the test with U251 cells (Homo sapiens, U-251, 24 h), more than 50 µM.
As to `O=C(c1ccc(Cl)c(Cl)c1)[C@H]1Cc2c(cc([N+](=O)[O-])cc2[N+](=O)[O-])[C@@H](O)[C@@]12C(=O)Nc1ccccc12` [4n, (1′R,3R,3′S)-3′-(3,4-Dichlorobenzoyl)-1′-hydroxy-5′,7′-dinitro-3′,4′-dihydro-1′H-spiro[indoline-3,2′-naphthalen]-2-one], at MDM2, the inhibition at 1 µM came to 38.4 ± 2.7%. In addition, the IC50 in the test with U87MG cells (Homo sapiens, U-87 MG, 24 h) worked out at 34.9 ± 2.62 µM; in the test with T98G cells (Homo sapiens, T98G, 24 h) it was 32.5 ± 2.9 µM; with U251 cells (Homo sapiens, U-251, 24 h), 25.9 ± 3.5 µM.
As to `O=C(c1ccc(Cl)c(Cl)c1)[C@H]1Cc2c(cc([N+](=O)[O-])cc2[N+](=O)[O-])[C@H](O)[C@]12C(=O)Nc1ccccc12` [4n′, (1′S,3S,3′S)-3′-(3,4-Dichlorobenzoyl)-1′-hydroxy-5′,7′-dinitro-3′,4′-dihydro-1′H-spiro[indoline-3,2′-naphthalen]-2-one], the inhibition at 1 µM at MDM2 is 36.3%. Besides, the IC50 in the test on U87MG cells (Homo sapiens, U-87 MG, 24 h) was more than 50 µM; in the test on T98G cells (Homo sapiens, T98G, 24 h), more than 50 µM; with U251 cells (Homo sapiens, U-251, 24 h), more than 50 µM.
On to `O=C(c1ccc(Br)cc1)[C@H]1Cc2c(cc([N+](=O)[O-])cc2[N+](=O)[O-])[C@@H](O)[C@@]12C(=O)Nc1ccccc12` [4o, (1′R,3R,3′S)-3′-(4-Bromobenzoyl)-1′-hydroxy-5′,7′-dinitro-3′,4′-dihydro-1′H-spiro[indoline-3,2′-naphthalen]-2-one], for which, at MDM2, the inhibition at 1 µM was 47.1 ± 5.8%. Also, the IC50 in the test on U87MG cells (Homo sapiens, U-87 MG, 24 h) turned out to be 41.6 ± 4.3 µM; in the test with T98G cells (Homo sapiens, T98G, 24 h), 45.7 ± 6.7 µM; in the test with U251 cells (Homo sapiens, U-251, 24 h), 44.2 ± 4.6 µM.
On the same counts, the results for `O=C(c1ccc(Br)cc1)[C@H]1Cc2c(cc([N+](=O)[O-])cc2[N+](=O)[O-])[C@H](O)[C@]12C(=O)Nc1ccccc12` [4o′, (1′S,3S,3′S)-3′-(4-Bromobenzoyl)-1′-hydroxy-5′,7′-dinitro-3′,4′-dihydro-1′H-spiro[indoline-3,2′-naphthalen]-2-one] are 29%, more than 50 µM, more than 50 µM and more than 50 µM.
Turning to `COc1ccc(C(=O)[C@H]2Cc3c(cc([N+](=O)[O-])cc3[N+](=O)[O-])[C@@H](O)[C@@]23C(=O)Nc2ccccc23)cc1` [4p, (1′R,3R,3′S)-1′-Hydroxy-3′-(4-methoxybenzoyl)-5′,7′-dinitro-3′,4′-dihydro-1′H-spiro[indoline-3,2′-naphthalen]-2-one], on MDM2, the inhibition at 1 µM was determined as 35.7 ± 4.9%. Also, the IC50 in the test on U87MG cells (Homo sapiens, U-87 MG, 24 h) was determined as 39.9 ± 4.2 µM; in the test on T98G cells (Homo sapiens, T98G, 24 h) it was 45.9 ± 8.1 µM; in the test on U251 cells (Homo sapiens, U-251, 24 h) it was 43.2 ± 5.9 µM.
On to `COc1ccc(C(=O)[C@H]2Cc3c(cc([N+](=O)[O-])cc3[N+](=O)[O-])[C@H](O)[C@]23C(=O)Nc2ccccc23)cc1` [4p′, (1′S,3S,3′S)-1′-Hydroxy-3′-(4-methoxybenzoyl)-5′,7′-dinitro-3′,4′-dihydro-1′H-spiro[indoline-3,2′-naphthalen]-2-one], for which, on MDM2, the inhibition at 1 µM was 26.9%. For the same compound, the IC50 was more than 50 µM with U87MG cells (Homo sapiens, U-87 MG, 24 h); more than 50 µM with T98G cells (Homo sapiens, T98G, 24 h); more than 50 µM in the test with U251 cells (Homo sapiens, U-251, 24 h).
On to `COc1ccc(C2=N[C@@H](c3ccc(Cl)cc3)[C@@H](c3ccc(Cl)cc3)N2C(=O)N2CCNC(=O)C2)c(OC(C)C)c1` [Nutlin-3a, nutlin-3a, reference compound], for which the tumor growth entry in the test on U251 xenografts is listed as “potently inhibited tumor growth”. For the same compound, the IC50 is 25.3 ± 2.5 µM with U87MG cells (24-h incubation, MTT, wild-type P53); more than 50 µM in the test on T98G cells (setting [1]); more than 50 µM in the test on U251 cells (setting [1]). For the same compound, in the test with MDM2 and CDK4, the “inhibition at concentrations below 1.0 μmol/L” value was 40% to 20%.
Consider `CC(=O)c1c(C)c2cnc(Nc3ccc(N4CCNCC4)cn3)nc2n(C2CCCC2)c1=O` [Palbociclib, palbociclib, reference compound], for which the tumor growth result with U251 xenografts was “potently inhibited tumor growth”. Besides, the IC50 with U87MG cells (Homo sapiens, U-87 MG, 24 h) was found to be 26.4 ± 3.8 µM; in the test on T98G cells (Homo sapiens, T98G, 24 h) it was 29.5 ± 4.5 µM; with U251 cells (Homo sapiens, U-251, 24 h), 18.9 ± 2.4 µM.
